Screening results as filed in PubChem.
Shown are actives, neighbours in structure and some others; about 5.8% of the full set was active somewhere.
IDH1 mut inh – IDH1 R132H (human) inhibition; O75874; actives 0.18% (n = 70,000); inhibition, % at 10 µM; AID 624101; IDH1 R132H reductase, diaphorase/resazurin fluorescence, 60 min; in the data active = inhibition above about 34%; inconclusive = no clear call, values can overlap the other calls; inactive = below about 11%;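 also: 0% = DMSO and 100% = no enzyme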
Target sequence (O75874 whole entry R132H): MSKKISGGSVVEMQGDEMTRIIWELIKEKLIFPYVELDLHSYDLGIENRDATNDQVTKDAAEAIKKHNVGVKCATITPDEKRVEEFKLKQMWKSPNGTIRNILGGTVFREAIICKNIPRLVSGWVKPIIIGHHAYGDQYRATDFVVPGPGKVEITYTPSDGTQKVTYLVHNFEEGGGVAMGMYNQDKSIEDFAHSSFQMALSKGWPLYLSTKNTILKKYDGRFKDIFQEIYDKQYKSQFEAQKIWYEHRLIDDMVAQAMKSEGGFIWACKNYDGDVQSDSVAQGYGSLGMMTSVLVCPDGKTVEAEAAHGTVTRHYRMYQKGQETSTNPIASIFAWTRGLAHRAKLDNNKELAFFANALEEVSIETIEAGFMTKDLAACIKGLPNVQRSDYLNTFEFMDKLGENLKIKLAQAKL
GASC1 inh – inhibitors of human demethylase GASC-1 KDM4C; actives 0.15% (n = 96,000); AID 720574; Q9H3R0; GST-KDM4C 2-372, H3K9me3 peptide, LANCE TR-FRET; inhibition, % at 12.5 µM;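 active = mean replicate inhibition above about 25%, with at least 55% of replicates also reaching it, limit read from the data, passing the limit was not always enough; inconclusive = only one of those two conditions met; inactive = neither condition met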
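Test system – GST-tagged GASC-1 (JMJD2C) catalytic fragment, aa 2-372 · Medium – HEPES buffer, pH 7.5, plus ascorbate · Reagent – H3K9me3 peptide with Fe(II)/2OG · Compound – one test concentration per compound · Timing – 30 min reaction, 60 min detection, RT · Technique – TR-FRET with Eu antibody and ULight streptavidin, EDTA stop · Read-out basis – inhibition from TR-FRET ratio decrease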
T cruzi growth-1 – blocks T. cruzi growth in NIH3T3 culture; T. cruzi beta-gal in NIH3T3, GalScreen luminescence, 90 h; inhibition, % at 8.34 µM; actives 5.9% (n = 77,000); AID 624255;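 active = mean inhibition above about 93%, with at least 55% of replicates each passing it, limit read from the data, passing the limit was not always enough; inconclusive = only one of those two conditions holds; inactive = neither condition holds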
Pf Dd2 growth – P. falciparum Dd2 growth inhibition | activity change, % at 10 µM | actives 2.3% (n = 94,000) | SYBR Green, 72 h; stronger effect = lower value; in the data active = activity change below about -80%; inconclusive = no clear call, values can overlap the other calls
T cruzi growth-2 – inhibitors of T. cruzi proliferation. shares compounds with T cruzi growth-1. T. cruzi beta-gal in NIH3T3, GalScreen luminescence, 90 h. inhibition, % at 8.35 µM. actives 72% (n = 5,600). AID 651739;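 active = mean replicate inhibition above about 95% and at least 55% of replicates individually reaching it, limit read from the data; inconclusive = only one of the two criteria is met; inactive = neither criterion is met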
T cruzi growth-3 – Trypanosoma cruzi proliferation inhibition; shares compounds with T cruzi growth-1; T. cruzi beta-gal in NIH3T3, GalScreen luminescence, 90 h; inhibition, % at 2.09 µM; actives 21% (n = 5,600);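 active = mean inhibition above about 95%, with at least 55% of replicates also reaching it, limit read from the data; inconclusive = meets just one of the two conditions; inactive = meets neither condition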;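 also: plate controls were neutral control median for no effect and positive control median for full effect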
NIH3T3 tox – NIH/3T3 (mouse) viability loss | cytotoxicity (signal decrease), % at 8.35 µM | AID 651742 | actives 14% (n = 5,600) | shares compounds with T cruzi growth-1 | NIH/3T3 viability, CellTiter-Glo ATP luminescence, 90 h;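 active = mean signal decrease across replicates above about 35% based on untreated-well scatter, with enough replicates individually passing, limit read from the data; inconclusive = no rule stated though some were filed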;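 also: 0% = median of neutral control wells and 100% = median of positive control wells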
NIH3T3 tox 2 – kills mouse NIH/3T3 fibroblasts | shares compounds with T cruzi growth-1 | NIH/3T3 viability, CellTiter-Glo ATP luminescence, 90 h | inhibition, % at 24.9 µM | actives 56% (n = 5,600) | AID 651744;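 active = mean loss of cell viability signal at or above a set limit, and enough replicates individually reaching it; inconclusive = meets only the mean limit or only the replicate share; inactive = meets neither condition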;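 also: 0% = median of neutral control wells and 100% = median of positive control wells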
Numbers without * were called inactive; ? = inconclusive; · = no result given; ! = not active in a repeat.

SMILES	IDH1 mut inh	GASC1 inh	T cruzi growth-1	Pf Dd2 growth	T cruzi growth-2	T cruzi growth-3	NIH3T3 tox	NIH3T3 tox 2
Cc1ccnc(NC(c2ccc([N+](=O)[O-])cc2)c2ccc3ccc(C)nc3c2O)c1 (stereo not given)	1	·	·	·	·	·	·	·
Cc1ccc(S(=O)(=O)N(C)C[C@@H]2OCCCC[C@H](C)Oc3ccc(NS(=O)(=O)c4ccc(Cl)cc4)cc3C(=O)N([C@@H](C)CO)C[C@H]2C)cc1	0	2	106*	-27	103*	71	-37	-10
O=C(CSc1nnc(-c2cccc(Br)c2)n1-c1ccccc1)Nc1ccccc1[N+](=O)[O-]	0	·	·	·	·	·	·	·
CC(CCC1(C)C(C)CCC2(CO)C(CO)=CCCC21)CC(=O)O (stereo not given)	-1	·	·	·	·	·	·	·
COCC#Cc1ccc([C@H]2[C@H](CO)N3CCCCN(S(=O)(=O)c4ccc(OC)cc4)C[C@@H]23)cc1	·	-1	?	-57	100*	40	-1	11
COc1cccc(S(=O)(=O)N(C)C[C@@H]2Oc3ncc(C#CCN(C)C)cc3C(=O)N([C@H](C)CO)C[C@H]2C)c1	·	-1	96*!	-2	?	84	13	17
CCC(=O)N1CC[C@@H]2[C@H]1c1cc(-c3ccc(F)cc3)ccc1N(C)[C@H]2CO	·	0	106*	-4	100*	94	-25	-7
Cc1ccccc1S(=O)(=O)N1CC[C@@H]2[C@H](CO)Nc3ccc(-c4ccc(C#N)cc4)cc3[C@@H]21	·	-5	?	-20	98*	104*	?	67*
C[C@@H]1CN([C@@H](C)CO)S(=O)(=O)c2ccc(C#CCN(C)C)cc2O[C@H]1CN(C)Cc1ccc2c(c1)OCO2	0	1	111*	-44	102*	94	45*	104*
CCc1ccc(-n2nc3cc(C)c(NC(=O)COc4ccccc4[N+](=O)[O-])cc3n2)cc1	1	·	·	·	·	·	·	·
CC(NS(=O)(=O)c1ccc(Cl)cc1)C(=O)Nc1cccc(Br)c1 (stereo not given)	-1	·	·	·	·	·	·	·
COc1ccc(NC(=O)N(C)C[C@H]2Oc3cc(-c4ccc(C)cc4)ccc3S(=O)(=O)N([C@H](C)CO)C[C@@H]2C)cc1	-2	-3	114*	-80	95	26	29	27
C[C@@H]1CCCCO[C@H](CN(C)S(=O)(=O)c2cccs2)[C@H](C)CN([C@@H](C)CO)C(=O)c2cc(NC(=O)Nc3ccc(C(F)(F)F)cc3)ccc2O1	·	-1	?	-74	104*	113*	9	4
CS(=O)(=O)N(CC(=O)Nc1ccccc1C(=O)N1CCOCC1)c1cccc(Cl)c1Cl	0	·	·	·	·	·	·	·
COc1ccc(S(=O)(=O)N(C)C[C@@H]2Oc3cc(-c4ccccc4OC)ccc3S(=O)(=O)N([C@@H](C)CO)C[C@H]2C)cc1	·	0	125*	?	106*	87	?	51*
C[C@H]1CCCCO[C@H](CN(C)C)[C@@H](C)CN([C@@H](C)CO)C(=O)c2cc(NC(=O)Nc3cccc4ccccc34)ccc2O1	-9	1	29	-59	·	·	·	·
COC(=O)C[C@H]1CC[C@H]2[C@H](COc3ccc(NC(=O)Nc4ccc(Cl)cc4)cc3C(=O)N2C)O1	·	-2	110*	8	103*	114*	34	33*
C[C@@H]1CC[C@]2(C(=O)O[C@@H]3O[C@H](CO)[C@@H](O)[C@H](O)[C@H]3O)CC[C@]3(C(=O)O)C(=CCC4[C@@]5(C)CC[C@H](OC6OC[C@@H](O)[C@H](O)[C@H]6O)C(C)(C)C5CC[C@]43C)C2[C@H]1C (stereo not given in full)	0	·	·	·	·	·	·	·
Cc1cccc(-c2ccc(C3[C@@H]4CN(C(=O)c5ccncc5)C[C@H]3N4)cc2)c1 (stereo not given in full)	·	0	·	-9	·	·	·	·
C[C@H](C(=O)N(C)C[C@H]1OCc2ccccc2-c2c(n(C)c3ccccc23)C(=O)N([C@H](C)CO)C[C@H]1C)c1ccccc1	·	-1	·	-57	·	·	·	·
CN1c2ccc(-c3ccccc3F)cc2[C@H]2[C@H](CCN2C(=O)c2cccc(F)c2)[C@H]1CO	·	0	?	11	107*	81	12	103*
CN1c2ccc(-c3ccccc3F)cc2[C@@H]2[C@@H](CCN2S(=O)(=O)c2ccc(F)cc2)[C@H]1CO	·	0	108*	4	111*	91	?	49*
CO[C@@H](CN(C)C(=O)Nc1ccc(Cl)cc1)[C@@H](C)CN(Cc1ccccc1Cl)[C@@H](C)CO	0	0	109*	-55	102*	49	39*	54*
Cc1cccc(-c2ccc([C@@H]3[C@@H](CO)N4CCCCN(Cc5cncnc5)C[C@@H]34)cc2)c1	·	0	43	13	·	·	·	·
Cc1ccc(S(=O)(=O)N(C)C[C@H]2Oc3c(cccc3N(C)C)C(=O)N([C@@H](C)CO)C[C@H]2C)cc1	·	2	102*	-40	76	20	24	10
SMILES	IDH1 mut inh	GASC1 inh	T cruzi growth-1	Pf Dd2 growth	T cruzi growth-2	T cruzi growth-3	NIH3T3 tox	NIH3T3 tox 2
COc1ccccc1NC(=O)Cn1nnc(-c2ccc(C(F)(F)F)cc2)n1	0	·	·	·	·	·	·	·
Cc1ccc(NC(=O)CSc2nnc(C)n2-c2ccc(Cl)cc2)c(Br)c1	0	·	·	·	·	·	·	·
C[C@@H]1CCCCO[C@H](CN(C)Cc2ccccc2)[C@@H](C)CN([C@H](C)CO)C(=O)c2cc(NC(=O)Nc3ccc(F)cc3)ccc2O1	13	-1	66	26	·	·	·	·
CCCC(=O)N1CCC2(CC1)CN(Cc1nccs1)[C@H](CO)c1[nH]c3cc(OC)ccc3c12	·	-1	·	-43	·	·	·	·
C[C@@H]1CN([C@H](C)CO)S(=O)(=O)c2ccc(-c3ccncc3)cc2O[C@H]1CN(C)C(=O)Nc1ccc(F)cc1	5	1	101*	-11	90	84	-17	75*
C[C@H](CO)N1C[C@H](C)[C@@H](CN(C)C(=O)Nc2ccc(C(F)(F)F)cc2)Oc2cc(-c3ccncc3)ccc2S1(=O)=O	6	0	103*	-47	110*	87	13	48*
CC(C)CC#Cc1ccc2c(c1)O[C@@H](CN(C)Cc1ccccc1)[C@@H](C)CN([C@H](C)CO)S2(=O)=O	5	0	0	17	·	·	·	·
CO[C@@H](CN(C)C(=O)Nc1ccc(F)cc1)[C@H](C)CN(Cc1ccccc1Cl)[C@H](C)CO	0	0	-78	-16	·	·	·	·
COc1cccc(NC(=O)CCc2nc(-c3ccccc3Cl)no2)c1	-1	·	·	·	·	·	·	·
O=C(NO)c1cccc(C(=O)N/N=C/c2c(O)cc(O)cc2O)c1	10	·	·	·	·	·	·	·
